Screening results from PubChem.
A selection: hits, their analogues and other compounds. The true share with any hit is near 5.8%.
WT yeast gro inh: growth inhibition of WT strain, primary screen, mitochondrial fusion inhibitor project, WT and mutant strains, chemical genetic. mitochondrial fusion phenotypic screen. inhibition, % at 10 µM. 2.1% of 190,000 active; in the data active = inhibition above about 58%; tested in S. cerevisiae
14-3-3 Bad inh: inhibitors of 14-3-3 zeta/Bad binding, primary screen, biochemical, TR-FRET, bovine 14-3-3 zeta; TR-FRET 14-3-3zeta/Dy647-pBad peptide displacement, 1 h; inhibition, % at 21.7 µM; 0.71% of 220,000 active; AID 781, 2007;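 active = inhibition above about 70%, limit read from the data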;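 note: 0% = full 14-3-3 plus peptide FRET controls and 100% = background without 14-3-3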
Target sequence (P63103 whole entry, looked up): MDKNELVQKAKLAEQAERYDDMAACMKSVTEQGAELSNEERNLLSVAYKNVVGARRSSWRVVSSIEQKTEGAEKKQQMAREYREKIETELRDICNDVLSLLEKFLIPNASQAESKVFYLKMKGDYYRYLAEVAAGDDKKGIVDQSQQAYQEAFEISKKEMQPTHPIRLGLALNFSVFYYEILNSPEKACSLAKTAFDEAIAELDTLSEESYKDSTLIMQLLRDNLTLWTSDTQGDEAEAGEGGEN
ROMK primary: ROMK potassium channel modulators, primary screen, cell-based, thallium flux, MLSMR library. ATP-sensitive inward rectifier potassium channel 1 (Homo sapiens), P48048. Tet-inducible ROMK, thallium flux fluorescence; actives lie on both sides. B-score at 10 µM. 2% of 130,000 active. AID 1918, 2009;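 active = signal ratio slope over the read window, or its plate-corrected B-score, at least 3 SD from the plate mean, either direction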;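 note: B-score of the F/F0 ratio slope over 7 to 12 s after thallium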
NCF1 inh: p47phox/p22phox peptide binding inhibitors, primary screen, biochemical, uHTS, NADPH oxidase regulatory subunit; Neutrophil cytosol factor 1 (Homo sapiens), P14598; fluorescence polarization, 2 h; inhibition, % at 24.7 µM; AID 1274, 2008; 0.53% of 220,000 active;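 active = inhibition above about 30%, limit read from the data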;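 note: 0% = p47phox with labelled peptide and 100% = labelled peptide alone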
Target sequence (P14598 whole entry, looked up): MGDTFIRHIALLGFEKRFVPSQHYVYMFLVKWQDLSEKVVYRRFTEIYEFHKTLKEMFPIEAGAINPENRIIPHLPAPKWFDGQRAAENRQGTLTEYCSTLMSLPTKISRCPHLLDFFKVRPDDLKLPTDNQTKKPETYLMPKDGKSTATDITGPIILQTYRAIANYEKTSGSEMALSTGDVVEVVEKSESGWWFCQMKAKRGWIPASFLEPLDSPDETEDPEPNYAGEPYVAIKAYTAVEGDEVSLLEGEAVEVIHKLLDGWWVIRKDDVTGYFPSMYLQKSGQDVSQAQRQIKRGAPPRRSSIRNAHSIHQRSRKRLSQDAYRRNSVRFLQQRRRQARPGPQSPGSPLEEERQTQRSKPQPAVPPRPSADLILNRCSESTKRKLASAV
Cl transport mod: KCC2 cotransporter modulators, thallium flux, primary screen, cell-based, HEK293 KCC2, FluoZin-2 fluorescence, MLSMR; Solute carrier family 12 member 5 (Homo sapiens), Q9H2X9; KCC2 cells, thallium flux FluoZin-2 fluorescence; B-score of Tl+ flux slope (higher = more flux/activation; lower = inhibition) at 10 µM; 2.2% of 190,000 active; AID 1456, 2008;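 active = thallium flux slope and its plate-corrected score both differing from the plate sample mean at a set confidence after two filtering rounds, in either direction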;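 note: slope of fluorescence scaled to starting intensity during 10 to 20 s after thallium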
RBBP9 inhibitor: human RBBP9 inhibitors, primary screen, biochemical, fluorescence polarization, FP-Rh probe, HTS. AID 1515, 2009. inhibition, % at 7.94 µM. recombinant RBBP9. 0.2% of 220,000 active;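 active = inhibition above the campaign mean of all tested compounds plus 3 SD, cut at about 14% in these data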;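 note: plate controls were DMSO wells with RBBP9 for no effect and wells lacking RBBP9 protein for full effect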
Target sequence (O75884 whole entry, looked up): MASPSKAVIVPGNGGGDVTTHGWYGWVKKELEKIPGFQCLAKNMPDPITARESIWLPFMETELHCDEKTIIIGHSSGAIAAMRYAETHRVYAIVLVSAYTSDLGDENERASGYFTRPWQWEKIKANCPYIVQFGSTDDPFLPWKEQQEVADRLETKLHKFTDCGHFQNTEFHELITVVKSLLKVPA
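Measured by: FP readout at 525/598 nm; material: recombinant human RBBP9; also added: Serine-hydrolase probe FP-Rh, 375 nM pre-mixing; medium: Tris buffer pH 8.0, NaCl, Pluronic; replication: one well per compound; doses: one concentration, 7.94 µM nominal, 0.794% DMSO; timing: preincubation 30 min plus labeling 45 min at 25 °C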
KCC2 secondary: KCC2 modulators in sodium-free buffer, confirmation, cell-based, HEK293 KCC2, thallium flux, secondary assay. shares compounds with Cl transport mod. FluoZin2 fluorescence; stronger effect = higher value. normalised thallium flux (F/F0 slope) at 10 µM. 15% of 3,700 active. AID 1713, 2009;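 active = thallium flux slope above the same plate's solvent-only control mean plus 3 SD; inconclusive = the two replicate wells disagree; inactive = no significant difference from solvent-only control wells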
KCC2 bumet counter: thallium flux persisting under bumetanide in KCC2 cells, confirmation, counter-screen for KCC2 modulator project, cell-based, HEK293 KCC2, FluoZin2, secondary assay 3; 49% of 3,700 active; normalized thallium flux at 10 µM; shares compounds with Cl transport mod; HEK293-KCC2 + bumetanide/ouabain; stronger effect = higher value;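 active = thallium entry rate above the same plate's blocked-transporter control wells by more than 3 SD; inconclusive = the two repeat wells disagree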;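 note: raw slope of fluorescence over initial fluorescence between 10 and 20 s after thallium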
KCC2 secondary2: KCC2 modulators without ouabain present, confirmation, cell-based, HEK293 KCC2, thallium flux, FluoZin2, secondary assay 2. thallium flux FluoZin2 fluorescence; actives lie on both sides; F/F0 rise rate, 10–20 s post-thallium. 23% of 3,700 active. shares compounds with Cl transport mod. normalized thallium flux at 10 µM;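 active = thallium flux slope more than 3 SD above or below the plate's solvent-only control mean, mostly below; inconclusive = the two repeat wells disagreed; inactive = no significant shift from solvent-only controls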;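 note: raw slope with 0.1% DMSO as baseline and bumetanide as block control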
HEK counter1: thallium flux modulation in parental HEK cells, confirmation, counter-screen for KCC2 modulator project, cell-based, counterscreen 1 | shares compounds with Cl transport mod | HEK293 parental cells, thallium flux FluoZin2, ouabain; baseline-ratio fluorescence slope, 10–20 s after thallium | thallium flux rate (normalised fluorescence) at 10 µM | 46% of 3,700 active | AID 1716, 2009;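 active = thallium flux rate significantly above the same plate's solvent-only control wells, beyond their mean plus 3 SD; inconclusive = the two replicate wells gave conflicting results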
KCC2 ouabain: KCC2 inhibitors and activators, ouabain retest, confirmation, HEK-KCC2 cells; shares compounds with Cl transport mod; raw Tl+ flux slope (below DMSO = inhibition, above = activation) at 10 µM; HEK293-KCC2, thallium flux FluoZin2 fluorescence; bidirectional: low = inhibitor, high = activator; 48% of 3,700 active;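 active = thallium flux slope beyond 3 SD from same-plate DMSO control mean in most replicates, usually higher, sometimes lower; inconclusive = repeat tests gave conflicting results; inactive = no significant difference from controls in most replicates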;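 note: slope of initial-normalized fluorescence between seconds 10 and 20 after thallium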
HEK293 Tl flux2: native HEK Tl+ uptake effects, second counter-screen – HEK cells, counterscreen 2, counter-screen for KCC2 modulator project, confirmation; shares compounds with Cl transport mod; HEK293 parental, thallium flux FluoZin-2 fluorescence slope; thallium flux slope at 10 µM; 33% of 3,700 active; AID 1718, 2009;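 active = thallium flux slope above the same plate's solvent-control mean plus 3 SD in both duplicate wells; inconclusive = duplicate wells that disagreed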;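 note: run without ouabain in cells lacking the KCC2 cotransporter; slope of fluorescence scaled to its starting value between 10 and 20 s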
Active calls of the source: *; ? = inconclusive; · = not tested or not shown.

SMILES | WT yeast gro inh | 14-3-3 Bad inh | ROMK primary | NCF1 inh | Cl transport mod | RBBP9 inhibitor | KCC2 secondary | KCC2 bumet counter | KCC2 secondary2 | HEK counter1 | KCC2 ouabain | HEK293 Tl flux2
CCS(=O)(=O)NCc1ccc2[nH]c3c(c2c1)CCCC3 | 1.0 | -6.5 | · | -16.4 | 0.0267 | -6.6 | · | · | · | · | · | ·
Cc1[nH]n(C2=NCCS2)c(=O)c1N=Nc1cccc(C(F)(F)F)c1 | 84.2* | -29.6 | 1.03 | 2.4 | 21.1* | -3.2 | 0.00631 | 0.0746* | 0.049* | 0.0337* | 0.055* | 0.035*
CCN(CC)C1CCCCC1NS(=O)(=O)c1ccc(Cl)cc1 (stereo not drawn) | 3.4 | 1.8 | · | -7.0 | 0.568 | -3.3 | · | · | · | · | · | ·
N#CC1=C(N)SC(N)=C(C#N)C1c1c(Cl)cccc1Cl | 62.7* | 16.5 | -2 | -61.7 | · | -5.2 | · | · | · | · | · | ·
CN(C)S(=O)(=O)N(CC(=O)NCCSCc1ccccc1)c1ccccc1 | 9.6 | -22.4 | -0.524 | -2.5 | -3.71* | 1.6 | 0.00624 | 0.006* | 0.0243* | 0.00707 | ? | 0.01
Cc1ccccc1OCC(=O)OCC(=O)NCC1CCCO1 (stereo not drawn) | -29.4 | -14.2 | 0.00996 | -7.7 | 0.377 | -5.4 | · | · | · | · | · | ·
Cc1cc(C)n(C(=O)/C(C#N)=N/Nc2cc(Cl)cc(Cl)c2)n1 | 85.1* | 22.0 | -1.52 | -7.9 | -7.72* | -4.7 | ? | ? | 0.0334 | 0.00365 | 0.0137* | 0.0114
CC(/C=N/Nc1nc(C)cc(=O)[nH]1)=C\c1ccccc1 | 11.1 | -2.1 | 0.013 | 4.8 | -0.517 | 0.1 | · | · | · | · | · | ·
OC[C@@H](O)[C@@H](O[C@H]1O[C@H](CO)[C@@H](O)[C@H](O)[C@H]1O)[C@H](O)[C@@H](O)CO | -4.5 | 3.2 | · | -4.3 | 0.0221 | -6.9 | · | · | · | · | · | ·
N#C/C(=C\c1ccc(-c2ccc([N+](=O)[O-])cc2)o1)C(=O)Nc1nc(-c2cccs2)cs1 | · | 67.9 | · | -1.0 | 1.93 | -5.1 | · | · | · | · | · | ·
NC(N)=NS(=O)(=O)c1ccc(NC(=S)NC(=O)c2ccc3c(c2)OCO3)cc1 | 2.9 | -1.4 | 0.0423 | -31.7 | 1.41 | -7.4 | · | · | · | · | · | ·
CC(=O)NC(C)C(=O)OCC(=O)c1ccc(-c2ccccc2)cc1 (stereo not drawn) | 4.6 | 6.7 | 0 | -7.0 | -4.1* | -9.4 | 0.00724 | 0.00512 | ? | 0.00788 | 0.0175 | 0.0119
O=C(c1cccc(C(F)(F)F)c1)C1CCCN(C(=O)CCCN2CCCC2=O)C1 (stereo not drawn) | -10.8 | -5.9 | 0.744 | -10.7 | · | -1.1 | · | · | · | · | · | ·
Fc1ccc(-n2cc(CNCCc3cccnc3)c(-c3ccccc3Cl)n2)cc1 | -8.1 | -15.0 | -1.76 | -7.7 | 0.628 | 6.9 | · | · | · | · | · | ·
Cc1nc(CN2CCN(Cc3nc(C(c4ccccc4)c4ccccc4)no3)CC2)cs1 | 9.8 | -1.3 | 0.52 | 11.3 | · | -3.4 | · | · | · | · | · | ·
Cc1cccc(C)c1Nc1nnc(SCC(=O)c2ccc3c(c2)NC(=O)CO3)s1 | 6.5 | -23.8 | 0.0209 | -6.3 | -3.75* | -4.5 | 0.00727 | 0.00628 | 0.028 | 0.00694 | 0.0189* | 0.0101
CCNc1nc(NCC)n2c(SCC(=O)c3ccccc3F)nnc2n1 | 4.6 | -12.3 | 0.457 | -6.0 | -0.145 | -3.1 | · | · | · | · | · | ·
Nc1nonc1-n1nnc(C(=O)N/N=C/c2ccccc2Cl)c1COc1ccc(F)cc1 | · | -2.8 | -0.172 | -3.0 | 1.12 | -8.6 | · | · | · | · | · | ·
COc1ccccc1/C=C\C=N\n1c(-c2ccc(Cl)cc2)n[nH]c1=S | 26.2 | 12.8 | -0.154 | 8.2 | 3.65 | -2.8 | · | · | · | · | · | ·
CN1CCN(S(=O)(=O)c2cccc(C(=O)Nc3nc(-c4ccccc4)cs3)c2)CC1 | 10.3 | -5.1 | -0.0173 | -31.8 | -3.04* | -4.4 | 0.0184 | 0.00445 | 0.0269 | ? | 0.0141 | 0.0105
COc1ccc2c(C)cc3n[nH]c(=S)n3c2c1 | · | 27.4 | · | 2.2 | 27.2* | -8.4 | 0.0229* | 0.0367* | ? | 0.0282* | 0.0306* | 0.0295*
CC(C)Cn1c(N)c(C(=O)CSc2ncnc3sc4c(c23)CCCC4)c(=O)n(C)c1=O | -8.8 | 25.7 | 0.588 | -35.4 | 7.94* | -5.6 | 0.0177 | 0.0141* | 0.0312 | 0.0137* | 0.0213* | 0.0138*
COc1cc(/C(C)=N/NC(=O)C(O)(c2ccccc2)c2ccccc2)ccc1O | -0.8 | 1.1 | 1.66 | -0.7 | -0.885 | 2.5 | · | · | · | · | · | ·
COc1ccc(NC(=O)c2cccnc2N2CCCC2)cc1 | -6.5 | -1.6 | 2 | -1.7 | · | 6.7 | ? | 0.00497 | 0.0314 | 0.00798 | 0.0193 | 0.0108
CCOc1ccc2nc(NC(=O)c3ccccn3)sc2c1 | · | -7.0 | · | -17.0 | 6.41* | 0.0 | ? | 0.0278* | 0.0281 | 0.0134* | 0.0302* | ?
CC(=O)Nc1ccc(/C=N/Nc2nc3ccccc3[nH]2)cc1 | -14.1 | -5.3 | · | -6.2 | 0.434 | -5.6 | · | · | · | · | · | ·
